L major viab = reduces viability of Leishmania major promastigotes; resazurin fluorescence viability; inhibition, % at 10 µM; 200,000 compounds, 9% hits; in the data active = inhibition above about 50%;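 note: promastigotes grown with compound for 44 hours at 28 °C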
CHOP inhibitor = inhibitors of CHOP induction in ER stress response; inhibition, % at 10 µM; AID 2732; 220,000 compounds, 3.8% hits; CHO-K1 CHOP-promoter luciferase, tunicamycin-induced, 15-18 h;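 active = compounds that reduced the stress-induced luciferase reporter signal by more than about 70% of percent inhibition, limit read from the data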;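 note: 0% = tunicamycin plus vehicle and 100% = wells without tunicamycin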
CHOP UPR activ = activators of apoptotic arm of unfolded protein response (CHOP). 330,000 compounds, 0.34% hits. activation, % at 10 µM. CHO-CHOP luciferase reporter, UPR activation, luminescence; percent of tunicamycin response over DMSO baseline. AID 449763;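 active = at 10 µM dose, activation of 40% or more, normalized to positive control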;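 note: 100% = tunicamycin at 10 µg/mL and 0% = DMSO alone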
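Test system: CHO-CHOP cells, stable luciferase reporter of PERK-eIF2a-CHOP signalling | Quantity: 500 CHO-CHOP cells per well | Buffer or medium: F12 plus 10% serum | Compound dosing: 10 µM single point, 0.5% DMSO | Schedule: 6 h compound treatment, 37 °C | Signal: Luciferase luminescence | Control set: Tunicamycin high control, DMSO low control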
T cruzi inh = blocks replication of Trypanosoma cruzi; T. cruzi beta-gal in NIH3T3, luminescence, 90 h; inhibition, % (no concentration beside the values); 300,000 compounds, 1.4% hits; AID 1885;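 active = mean inhibition across valid replicates above about 55%, limit read from the data; inconclusive = mean below that limit but half or more replicates reach it; inactive = mean below it, under half of replicates reach it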;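 note: signal also drops with host cell toxicity which is not excluded here; 0% = plate median of DMSO wells and 100% = zero luminescence signal; higher percent means less beta-gal luminescence so fewer parasites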
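compound dosing = single 50 nL compound addition per well in DMSO | material = NIH/3T3 host cells with β-galactosidase reporter T. cruzi | input = 5,000 host fibroblasts per well | timing = ≥90 h infection period, 3 h prior cell attachment | read-out basis = percent inhibition of parasite-derived β-gal signal | detection = GalScreen β-gal luminescence, detergent lysis, 60 min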
UPR XBP1 act = adaptive UPR (XBP1) activation. CHO-XBP1 luciferase reporter, IRE1-XBP1 UPR activation, luminescence; percent of tunicamycin response, DMSO as zero. activation, % at 20 µM. 330,000 compounds, 0.33% hits;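 active = versus positive control, 20 µM dose yields 30% or more activation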;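 note: 100% = tunicamycin at 10 µg/mL and 0% = DMSO only wells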
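Signal: luciferase luminescence; Assay system: CHO-XBP1 luciferase reporter cells; Amount: one thousand reporter cells per well; Dosing: 20 µM single concentration, DMSO 1%; Benchmarks: high control tunicamycin 10 µg/mL final, low control DMSO vehicle only; Schedule: 6 h compound exposure at 37 °C, 5% CO2; Evaluation: percent activation relative to tunicamycin reference.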
Dynein transport = blocks dynein driven cargo transport along microtubules; 3617.4 mouse cells, GR-EGFP nuclear translocation imaging; test concentration mostly 20 µM; stimulated with dexamethasone, 1 µM; stronger effect = lower value; z-score, hits read low; 220,000 compounds, 0.47% hits; AID 1381;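 active = plate z-score of nuclear minus cytoplasmic receptor signal below a set negative limit, without overly bright fluorescence or cell loss, cut at about -3.5 in these data, passing the limit was not always enough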;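 note: z-score of nuclear minus cytoplasmic ring GR-EGFP intensity difference per well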
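Schedule: 48 h induction, then 1 h compound, then 30 min agonist, 37 °C. Buffer or medium: tetracycline-free induction medium containing charcoal-stripped FBS. Reagent: 1.0 µM final dexamethasone stimulus. Evaluation: nuclear versus cytoplasmic GR-EGFP signal, averaged per well. Signal: high-content fluorescence imaging after fixation.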
CHOP confirm = confirmation of CHOP induction inhibitors. shares compounds with CHOP inhibitor. CHO-CHOP promoter luciferase reporter, tunicamycin-induced, luminescence. inhibition, % at 10 µM. 2,100 compounds, 45% hits. AID 504437;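 active = mean of three repeat readings of reporter signal inhibition above a set limit, cut at about 70% in these data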;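 note: 0% = tunicamycin plus vehicle and 100% = wells lacking tunicamycin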
Starred values were filed as active, the others as inactive; ? = inconclusive; / = no result given. The full list was thinned out, with hits kept by preference.

SMILES	L major viab	CHOP inhibitor	CHOP UPR activ	T cruzi inh	UPR XBP1 act	Dynein transport	CHOP confirm
COc1cc(/C=N/N=C(/C(=O)c2ccccc2)c2ccccc2)cc(OC)c1O	-6	99*	3	14	-2	-0.75	1
OC(CN1CCN(c2cccc(C(F)(F)F)c2)CC1)c1c[nH]c2ccccc12 (stereo unspecified)	41	97*	-1	19	-6	-0.41	47
Clc1ccc(-c2n[nH]c3c2CCCC3)cc1	-5	51	2	12	15	0.21	/
CCCC(=O)Nc1ccc(N2CCN(S(C)(=O)=O)CC2)cc1	8	-28	0	-4	-1	1.2	/
Cc1c(C)c2c(OCC(=O)N3CCC(C(=O)O)CC3)cc3c(c2oc1=O)CCC(C)(C)O3	/	/	0	-5	-2	/	/
O=C(Nc1ccc(OC(F)F)cc1)Nc1cccc(C(F)(F)F)c1	-3	110*	9	42	11	-0.68	86*
COc1cc(OC)cc(-c2nc3ccccc3c(=O)n2OC(=O)c2ccc(Br)cc2)c1	50*	106*	-1	2	-1	0.87	112*
Cc1cc(/C=N/Nc2nc(N)ncc2[N+](=O)[O-])c(C)n1-c1cccc(C(F)(F)F)c1	/	98*	8	-7	17	-0.47	96*
CC1=NN(c2nc(-c3ccc(C)cc3)cs2)C(=O)C1N=Nc1ccccc1O (stereo unspecified)	99*	107*	2	55*	1	0.59	77*
CCOC(=O)c1c(CN2CCOCC2)n(-c2ccccc2)c2cc(Br)c(O)cc12	33	99*	1	9	9	0.21	95*
Cc1ccc(NC(=O)C(=O)NCC2OCCc3ccccc32)cc1 (stereo unspecified)	-6	105*	3	9	2	-0.041	102*
O=S(=O)(Nc1ccc(-c2csc(-c3ccccc3)n2)cc1)c1ccc(F)cc1	5	105*	4	68*	1	-0.33	36
CC(=O)Oc1ccccc1N(C(C)=O)S(=O)(=O)c1ccc2ccccc2c1	7	12	1	-23	1	-0.18	/
Fc1ccc(CNC(=S)Nc2cccc(C(F)(F)F)c2)cc1	2	24	-1	3	-4	-1	/
COc1ccc(NC(=S)N(CCCN2CCCC2)Cc2ccco2)cc1	14	-12	-1	-15	-2	-0.37	/
CC(C)C[C@H](N)c1nnc(S(=O)(=O)Cc2ccc(F)cc2)o1	-6	103*	17	-6	-8	-3.7*	47
N#CC1(NC(=O)CN2C(=O)NC(c3ccccc3)(c3ccccc3)C2=O)CCCC1	/	/	-2	/	1	/	/
CCOC(=O)/C=c1\s/c(=C\c2sccc2C)c(=O)n1CC(=O)NCc1ccc(C)cc1	-7	99*	54*	8	64*	-1	20
Cc1ccc2oc(-c3cccc(NC(=O)Cn4cnc5c(=O)n(C)c(=O)n(C)c54)c3)nc2c1	-2	104*	4	13	26	-1.2	69
COc1ccccc1NS(=O)(=O)c1cccc(NC(=O)Nc2cccc(Cl)c2)c1	100*	101*	1	62*	5	2.5	51
O=C(Nc1ccon1)c1ccc(N2CCCCC2)c([N+](=O)[O-])c1	5	-11	6	10	4	0.051	/
CC(=O)c1ccc(N2CCN(C(=O)CCCc3nc4ccccc4s3)CC2)cc1	1	25	0	-3	2	-0.11	/
COc1ccccc1CNC(=O)CCNC(=O)c1ccco1	/	/	0	/	-3	/	/
COc1ccc(OCc2nnc(NC(=O)Nc3ccc(F)cc3)s2)cc1	-9	101*	-1	-19	-2	0.62	0
CCC1(CC)NC(=O)N(CC(=O)OCC(=O)Nc2cc(OC)ccc2OC)C1=O	/	/	0	/	1	/	/
SMILES	L major viab	CHOP inhibitor	CHOP UPR activ	T cruzi inh	UPR XBP1 act	Dynein transport	CHOP confirm
Cc1ccccc1NC(=S)N/N=C/c1ccc(O)cc1O	/	38	3	49	5	-0.48	/
COc1ccccc1C(=O)NNC(=O)C1CCCO1 (stereo unspecified)	/	/	1	-7	-3	/	/
O=[N+]([O-])c1ccc(COc2ccc(-c3[nH]ncc3-c3ccccc3)c(O)c2)cc1	5	99*	-1	6	-4	-0.69	102*
Cc1onc(-c2ccccc2Cl)c1C(=O)N1CCCCC1	/	/	3	13	0	/	/
O=C1NC(=S)S/C1=C\C=C\c1ccc([N+](=O)[O-])o1	/	105*	/	/	/	-1.9	117*
C[C@@H]1CC=C[C@H]2[C@H]1C(=O)N(Cc1ccccc1)[C@H]2c1ccc2ccccc2c1Br	/	98*	22	46	3	-0.38	59
CCn1c(SC)nnc1-c1ccc(S(=O)(=O)N2CCCCC2)cc1	-5	/	-1	-3	-1	0.66	/
CNc1ccc(Br)cc(C(=O)/C=C/c2cccc(Cl)c2Cl)c1=O	96*	101*	/	/	/	-4.1	-100
CN(C)CCNC(=O)c1cccc(NS(=O)(=O)c2ccc(Cl)c(Cl)c2)c1	-5	12	0	8	1	-0.79	/
O=[N+]([O-])c1ccc(O)c(/C=N/Nc2ccccn2)c1	89*	105*	/	51	/	2.4	11
C=CCOc1c(Br)cc(/C=N/n2c(CC)n[nH]c2=S)cc1Br	-5	107*	0	-20	0	-0.17	-7
CSc1ccc(S(=O)(=O)N2CCC(C(=O)Nc3ccc(C(N)=O)cc3)CC2)cc1	/	/	0	-7	-1	/	/
O=C1C(Cl)=C(N2CCN(Cc3ccccc3)CC2)C(=O)N1c1ccccc1	-6	54	0	-10	0	-0.66	/
COc1ccccc1-c1cc(C(F)(F)F)nc(S(=O)(=O)CCCC(=O)Nc2cccnc2Cl)n1	45	108*	/	/	/	-4.4*	121*
CCn1nc(C(=O)OCC(=O)c2c[nH]c3ccccc23)c2ccccc2c1=O	24	41	-2	0	1	1.5	/
COC(=O)c1cc2sc(Cl)cc2n1CC(=O)Nc1cccc(SC)c1	16	99*	0	24	-1	2.6	-3
COc1ccc(N=C2S/C(=C\c3ccc(OC(C)C(=O)O)c(OC)c3)C(=O)N2CCc2c[nH]c3ccccc23)cc1 (stereo unspecified)	-9	7	1	-15	-3	-0.85	/
Cc1cccc(C)c1OCCCN1CCCC1	-3	15	-2	11	-3	-0.1	/
C=CCNC(=O)Cc1ccc(S(=O)(=O)N2CCOCC2)s1	/	/	1	/	0	/	/
O=S(=O)(C/C(=C/CO)S(=O)(=O)c1ccccc1)c1ccccc1	55*	/	-9	62*	-6	-3	118*

Screens from PubChem.
